Assay results reported in ChEMBL document CHEMBL3865797, “Design, synthesis and biological evaluation of berberine-benzimidazole hybrids as new type of potentially DNA-targeting antimicrobial agents” (Eur J Med Chem, 2016).
The source made the active and inactive calls. The calls are words filed in the database; no cut-off is given here.

Assays:
[1] = test system: Staphylococcus aureus; test: Antibacterial activity against Staphylococcus aureus ATCC 25923 measured after 24 hrs by two-fold serial dilution method; format: functional; details: ATCC 25923, 24 h
Method in brief: (§1)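 MIC by two-fold serial broth microdilution in 96-well plates, following NCCLS recommendations. Chloromycin, norfloxacin and fluconazole serve as reference drugs. The MIC is read as the lowest concentration that inhibits growth, in µg/mL.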

[2] = test system: Staphylococcus aureus; test: Antibacterial activity against methicillin-resistant Staphylococcus aureus N315 measured after 24 hrs by two-fold serial dilution method; format: functional; details: N315, 24 h
Method in brief: (§2)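 Two-fold serial dilution in 96-well microtest plates following NCCLS guidance (micro broth dilution). Chloromycin and norfloxacin serve as positive controls. MIC is reported in µg/mL.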

[3] = test system: Bacillus subtilis; test: Antibacterial activity against Bacillus subtilis measured after 24 hrs by two-fold serial dilution method; format: functional; method in brief: as §1
[4] = test system: Micrococcus luteus; test: Antibacterial activity against Micrococcus luteus ATCC 4698 measured after 24 hrs by two-fold serial dilution method; format: functional; details: NCTC 2665, 24 h; method in brief: as §1
[5] = test system: Proteus vulgaris; test: Antibacterial activity against Bacillus proteus ATCC 13315 measured after 24 hrs by two-fold serial dilution method; format: functional; details: ATCC 13315, 24 h; method in brief: as §1
[6] = test system: Escherichia coli; test: Antibacterial activity against Escherichia coli JM109 measured after 24 hrs by two-fold serial dilution method; format: functional; details: JM109, 24 h; method in brief: as §1
[7] = test system: Pseudomonas aeruginosa; test: Antibacterial activity against Pseudomonas aeruginosa measured after 24 hrs by two-fold serial dilution method; format: functional; method in brief: as §1
[8] = test system: Salmonella typhi; test: Antibacterial activity against Salmonella typhi measured after 24 hrs by two-fold serial dilution method; format: functional, Salmonella enterica subsp. enterica serovar Typhi; details: Salmonella enterica; method in brief: as §2
[9] = test system: Candida albicans; test: Antifungal activity against Candida albicans ATCC 76615 measured after 24 hrs by two-fold serial dilution method; format: functional; details: ATCC 76615, 24 h; method in brief: as §1
[10] = Antifungal activity against Candida utilis measured after 24 hrs by two-fold serial dilution method; format: functional; details: Cyberlindnera jadinii; method in brief: as §1
[11] = Antifungal activity against Saccharomyces cerevisiae measured after 24 hrs by two-fold serial dilution method; format: functional; method in brief: as §1
[12] = test system: Aspergillus flavus; test: Antifungal activity against Aspergillus flavus measured after 24 hrs by two-fold serial dilution method; format: functional; method in brief: as §1
[13] = test system: Escherichia coli; test: Induction of Escherichia coli supercoiled pET-28a DNA cleavage measured at 0.1 mM after 5 hrs by agarose gel electrophoresis method
[14] = test system: Staphylococcus aureus; test: Induction of membrane permeabilization in methicillin-resistant Staphylococcus aureus N315 at 12 times MIC by propidium iodide staining-based fluorescence analysis; format: functional
Method in brief: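 Cells are exposed to the agent at 12 × MIC, then stained with propidium iodide. The dye enters only cells with compromised membranes and fluoresces on binding DNA, so fluorescence serves as the permeabilization read-out.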

[15] = test system: Escherichia coli; test: Induction of membrane permeabilization in Escherichia coli DH52 at 12 times MIC by propidium iodide staining-based fluorescence analysis; format: functional
Method in brief: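 Propidium iodide uptake measured by fluorescence in E. coli DH52 exposed to agent at 12 × MIC. The dye enters bacteria with compromised membranes and fluoresces on binding DNA.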

[16] = organism: Bos taurus; test: Binding affinity to calf thymus DNA assessed as hypochromic effect by UV-vis spectroscopy
[17] = organism: Bos taurus; test: Binding affinity to calf thymus DNA assessed as increase in maximum absorption peak at 260 nm by UV-vis spectroscopy
Method in brief: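 Absorption spectra of DNA recorded at pH 7.4 and 298 K with increasing concentrations of added agent. Absorbance at 260 nm of the complex is compared with the summed absorbance of free DNA and free agent.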

[18] = organism: Bos taurus; test: Binding affinity to calf thymus DNA by UV-vis spectroscopy
[19] = organism: Bos taurus; test: Binding affinity to calf thymus DNA assessed as DNA intercalation by neutral red dye based UV-vis spectroscopy

| Compound | MIC [1] | MIC [2] | MIC [3] | MIC [4] | MIC [5] | MIC [6] | MIC [7] | MIC [8] | MIC80 [9] | MIC80 [10] | MIC80 [11] | MIC80 [12] | Activity [13] | Activity [14] | Activity [15] | Activity [16] | Activity [17] | K [18] | Activity [19] |
| --- | --- | --- | --- | --- | --- | --- | --- | --- | --- | --- | --- | --- | --- | --- | --- | --- | --- | --- | --- |
| CCCCCCCn1c(COc2c(OC)ccc3cc4[n+](cc23)CCc2cc3c(cc2-4)OCO3)nc2ccccc21.[Cl-] | 4 µg/mL | 8 µg/mL | 32 µg/mL | 64 µg/mL | 512 µg/mL | 4 µg/mL | 16 µg/mL | 2 µg/mL | 4 µg/mL | 8 µg/mL | 512 µg/mL | 32 µg/mL | Dose-dependent effect | Active | Active | Active | Dose-dependent effect | 4.12 ×10⁴ L/mol | Active |
| CCCCCCCCn1c(COc2c(OC)ccc3cc4[n+](cc23)CCc2cc3c(cc2-4)OCO3)nc2ccccc21.[Cl-] | 8 µg/mL | 64 µg/mL | 8 µg/mL | 64 µg/mL | 512 µg/mL | 512 µg/mL | 8 µg/mL | 32 µg/mL | 16 µg/mL | 32 µg/mL | 512 µg/mL | 256 µg/mL | – | – | – | – | – | – | – |
| CCCCCn1c(COc2c(OC)ccc3cc4[n+](cc23)CCc2cc3c(cc2-4)OCO3)nc2ccccc21.[Cl-] | 64 µg/mL | 16 µg/mL | 32 µg/mL | 32 µg/mL | 128 µg/mL | 128 µg/mL | 64 µg/mL | 4 µg/mL | 32 µg/mL | 8 µg/mL | 512 µg/mL | 16 µg/mL | – | – | – | – | – | – | – |
